This is an account of results in ChEMBL document CHEMBL1157555, “Synthesis and pharmacological evaluation of novel 1,3,8- and 1,3,7,8-substituted xanthines as adenosine receptor antagonists” (Bioorg Med Chem, 2010).

Each structure is given as a SMILES string. pKi: −log10 of the molar value.

For test [1], the target named is T1, Adenosine receptor A2a (Homo sapiens, UniProt P29274). Description: Displacement of [3H]ZM241385 from human recombinant adenosine A2A receptor expressed in human HeLa cells at 1 uM by microplate beta scintillation counter. The class given is cell-based. In a few lines:
(§1)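 Competition used HeLa cell membranes expressing human A2A with [3H]ZM241385. Non-specific binding was set with NECA. Incubation was 30 min at 25 °C, then filtration and beta scintillation counting. IC50 from non-linear regression was converted to Ki (Cheng–Prusoff). Weak or poorly soluble compounds were reported as % inhibition of specific binding at a single concentration. Three experiments, each in duplicate.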
A general note: In a radioligand displacement assay an active substance lowers the binding of a labelled ligand.

Test [2] concerns the target T2, Adenosine receptor A2b (Homo sapiens) (UniProt P29275).
T2 sequence (whole entry): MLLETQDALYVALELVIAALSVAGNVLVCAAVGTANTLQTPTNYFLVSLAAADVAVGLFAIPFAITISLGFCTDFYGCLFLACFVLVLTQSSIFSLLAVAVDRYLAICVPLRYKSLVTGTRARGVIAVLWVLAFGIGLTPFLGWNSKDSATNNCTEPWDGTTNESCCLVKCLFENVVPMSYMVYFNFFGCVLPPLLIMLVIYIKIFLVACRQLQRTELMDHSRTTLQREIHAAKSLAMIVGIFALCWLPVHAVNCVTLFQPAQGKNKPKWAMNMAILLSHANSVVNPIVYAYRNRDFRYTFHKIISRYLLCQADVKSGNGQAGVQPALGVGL
The test is described as follows: Displacement of [3H]DPCPX from human recombinant adenosine A2B receptor expressed in HEK293 cells at 1 uM by microplate beta scintillation counter. The class given is cell-based. In a few lines:
(§2)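 Membranes from HEK-293 cells expressing human A2B were labelled with 35 nM [3H]DPCPX. Incubation ran 30 min at 25 °C, followed by filtration and beta scintillation counting. IC50 was fitted by non-linear regression and converted to Ki by Cheng–Prusoff. Weak or poorly soluble compounds were given as % inhibition of specific binding at a single concentration. n = 3, each in duplicate.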

Test [3] deals with T3, Adenosine receptor A1 (Homo sapiens) (UniProt P30542).
T3 sequence (whole entry): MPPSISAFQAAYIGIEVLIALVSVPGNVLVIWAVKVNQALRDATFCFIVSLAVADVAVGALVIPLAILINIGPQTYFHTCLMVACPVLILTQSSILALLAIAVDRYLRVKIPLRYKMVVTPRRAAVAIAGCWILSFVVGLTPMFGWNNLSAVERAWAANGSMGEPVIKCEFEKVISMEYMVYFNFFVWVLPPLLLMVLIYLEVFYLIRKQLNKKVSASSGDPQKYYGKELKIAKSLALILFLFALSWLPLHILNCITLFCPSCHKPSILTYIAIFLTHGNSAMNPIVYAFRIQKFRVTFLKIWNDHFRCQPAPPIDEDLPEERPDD
The test is described as follows: Displacement of [3H]DPCPX from human recombinant adenosine A1 receptor expressed in CHO cells at 1 uM by microplate beta scintillation counter. The class given is cell-based. In a few lines: (§3)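 Membranes from CHO cells expressing human A1 were labelled with 2 nM [3H]DPCPX. Non-specific binding was defined with (R)-PIA. Incubation ran 60 min at 25 °C, then samples were filtered and counted by beta scintillation. IC50 came from non-linear regression, and Ki from Cheng–Prusoff. Weak or poorly soluble compounds were reported as % inhibition of specific binding at a single concentration. Mean of 3 experiments, each in duplicate.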

The target in test [4] is T4, Adenosine receptor A3 (Homo sapiens) (UniProt P0DMS8).
T4 sequence (whole entry): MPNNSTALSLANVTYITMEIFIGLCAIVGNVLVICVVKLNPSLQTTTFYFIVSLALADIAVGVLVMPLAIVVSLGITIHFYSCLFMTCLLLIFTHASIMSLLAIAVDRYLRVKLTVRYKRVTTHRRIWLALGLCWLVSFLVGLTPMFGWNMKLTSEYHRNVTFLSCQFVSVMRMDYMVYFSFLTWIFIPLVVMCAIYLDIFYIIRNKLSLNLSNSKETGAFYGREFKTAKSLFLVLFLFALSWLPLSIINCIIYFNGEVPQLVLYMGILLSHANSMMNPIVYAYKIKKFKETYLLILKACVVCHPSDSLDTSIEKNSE
The test is described as follows: Displacement of [3H]NECA from human recombinant adenosine A3 receptor expressed in human HeLa cells at 1 uM by microplate beta scintillation counter. The class given is cell-based. In short, it runs like this: (§4)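 HeLa-A3 cell membranes were labelled with 30 nM [3H]NECA. Non-specific binding was defined with (R)-PIA. After 180 min at 25 °C, samples were filtered and counted by beta scintillation. Ki was calculated by Cheng–Prusoff from IC50 obtained by non-linear regression. Weak or poorly soluble compounds were reported as % inhibition of specific binding at a single concentration. Mean of 3 experiments in duplicate.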

For a further test, the target named is T5, Adenosine receptor A3 (Homo sapiens, UniProt P0DMS8).
T5 sequence (P0DMS8 whole entry): T4 sequence (whole entry)
Description: Displacement of [3H]NECA from human recombinant adenosine A3 receptor expressed in human HeLa cells by microplate beta scintillation counter. The class given is cell-based. In a few lines: as §4

A further test deals with T6, Adenosine receptor A1 (Homo sapiens, UniProt P30542).
T6 sequence (P30542 whole entry): T3 sequence (whole entry)
The test is described as follows: Displacement of [3H]DPCPX from human recombinant adenosine A1 receptor expressed in CHO cells by microplate beta scintillation counter. The class given is cell-based. In a few lines:
as §3

The target in another test is T7, Adenosine receptor A2b (Homo sapiens, UniProt P29275).
T7 sequence (P29275 whole entry): T2 sequence (whole entry)
Description: Displacement of [3H]DPCPX from human recombinant adenosine A2B receptor expressed in HEK293 cells by microplate beta scintillation counter. The class given is cell-based. In short, it runs like this: as §2

The species named for another test is Homo sapiens. Description: Selectivity ratio of Ki for human adenosine A2A receptor to Ki for human adenosine A2B receptor. In a few lines:
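Ratios of Ki values at each human subtype to Ki at human A2B (HEK-293 membranes, [3H]DPCPX). Each Ki was derived by Cheng–Prusoff from IC50 of radioligand competition binding in membranes of transfected cells. Results are the mean of 3 experiments, each in duplicate.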

Test [5] concerns the target T1, Adenosine receptor A2a. Description: Displacement of [3H]ZM241385 from human recombinant adenosine A2A receptor expressed in human HeLa cells by microplate beta scintillation counter. The class given is cell-based. In short, it runs like this:
as §1

T1 sequence (P29274 whole entry): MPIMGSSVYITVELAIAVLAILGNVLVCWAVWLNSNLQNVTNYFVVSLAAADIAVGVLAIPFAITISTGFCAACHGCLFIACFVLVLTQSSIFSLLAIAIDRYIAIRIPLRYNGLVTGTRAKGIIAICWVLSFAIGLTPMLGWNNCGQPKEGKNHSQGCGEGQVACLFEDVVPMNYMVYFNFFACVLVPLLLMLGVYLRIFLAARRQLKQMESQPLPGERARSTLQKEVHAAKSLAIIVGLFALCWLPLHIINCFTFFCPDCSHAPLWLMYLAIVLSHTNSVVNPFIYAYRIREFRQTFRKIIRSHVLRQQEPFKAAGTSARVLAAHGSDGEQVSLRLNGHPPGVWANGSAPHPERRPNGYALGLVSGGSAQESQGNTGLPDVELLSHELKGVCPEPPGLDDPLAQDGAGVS

Regarding `CCOCCn1c(=O)n(CC)c(=O)c2[nH]c(-c3ccc(-c4ccccc4)cc3)nc21`, the Activity at Adenosine receptor A2a [1] is 28%; in test [2], 46%; in test [3] it was 19%; in test [4], 17%.
Regarding `CCCn1c(=O)c2[nH]c(Cc3ccccc3)nc2n(CC[S+]([O-])CC)c1=O` (stereo not drawn), the Activity at Adenosine receptor A2a [1] came to 7%; in test [2] it was 1%; in test [3] it was 10%; in [4] it was 18%.
Turning to `CCCn1c(=O)c2[nH]c(Cc3ccccc3)nc2n(CCOCC)c1=O`, the Activity was 13% at Adenosine receptor A2a [1], 5% in test [2], 22% in test [3] and 2% in test [4].
What is called pKi is −log10 of the Ki, conventionally taken in molar units. Consider `CCCn1c(=O)c2c(nc(-c3ccccc3)n2C)n(CC2CCCO2)c1=O` (stereo not drawn), for which the pKi on Adenosine receptor A3 is 6.20. In addition, the values for the Activity (on Adenosine receptor A2a [1]; in test [2]; in [3]) were 25%, 41% and 38%, respectively.
For the compound `CCn1c(=O)c2[nH]c(Cc3c(F)cccc3F)nc2n(Cc2cccs2)c1=O`, the Activity on Adenosine receptor A2a [1] came out at 21%; in test [2] it was 52%; in test [3], 28%; in test [4], 38%.
The matching figures for `CCCn1c(=O)c2[nH]c(Cc3ccccc3)nc2n(CC2CCCO2)c1=O` (stereo not drawn): 24%, 32%, 2% and 10%.
The matching figures for `CCn1c(=O)c2[nH]c(Cc3c(F)cccc3F)nc2n(Cc2ccccc2)c1=O`: 1%, 8%, 23% and 1%.
The like results for `O=c1c2[nH]c(-c3cccs3)nc2n(CC2CCCCC2)c(=O)n1CC1CCCCC1` were, in that order, 14%, 10%, 2% and 2%.
On to `CCSCCn1c(=O)n(CC)c(=O)c2[nH]c(Cc3ccccc3)nc21`, for which the Activity on Adenosine receptor A2a [1] was determined as 0%; in test [2], 5%; in test [3] it was 34%; in [4], 10%.
The matching figures for `CCn1c(=O)c2[nH]c(Cc3ccco3)nc2n(Cc2ccccc2)c1=O`: 9%, 34%, 23% and 30%.
The like results for `Cn1c(=O)c2[nH]c(Cc3cccs3)nc2n(CC2CCCCC2)c1=O` were, in that order, 11%, 2%, 42% and 2%.
The matching figures for `CCCn1c(=O)c2[nH]c(Cc3ccccc3)nc2n(CCSCC)c1=O`: 8%, 12%, 33% and 1%.
Turning to `CCn1c(=O)c2[nH]c(Cc3ccccc3)nc2n(CC[S+]([O-])CC)c1=O` (stereo not drawn), the Activity at Adenosine receptor A2a [1] turned out to be 0%; in test [2], 0%; in [3], 5%; in test [4], 3%.
Turning to `CCCn1c(=O)c2[nH]c(Cc3ccccc3)nc2n(CCS(=O)(=O)CC)c1=O`, the Activity at Adenosine receptor A2a [1] was determined as 13%; in test [2], 2%; in test [3], 15%; in test [4] it was 15%.
Consider `CCn1c(=O)c2c(nc(Cc3c(F)cccc3F)n2C)n(Cc2ccccc2)c1=O`, for which the Activity at Adenosine receptor A2a [1] worked out at 28%; in [2] it was 48%; in test [3] it was 21%; in test [4], 4%.
With `CCCn1c(=O)c2[nH]c(-c3ccccc3)nc2n(CC2CCCO2)c1=O` (stereo not drawn), the pKi on Adenosine receptor A3 is 6.87; on Adenosine receptor A1 it was 6.65. Further, the Activity on Adenosine receptor A2a [1] was 37%; in [2], 64%.
As to `Cn1c(=O)c2[nH]c(-c3cccs3)nc2n(CC2CCCCC2)c1=O`, the results for the Activity (at Adenosine receptor A2a [1]; in [2]; in [4]) were 29%, 34% and 41%, respectively. Further, the pKi at Adenosine receptor A1 is 6.66.
Regarding `CCn1c(=O)c2[nH]c(-c3ccccc3)nc2n(CC[S+]([O-])CC)c1=O` (stereo not drawn), the Activity at Adenosine receptor A2a [1] is 20%; in [2], 32%; in [3], 29%; in test [4], 0%.
The like results for `CCn1c(=O)c2[nH]c(Cc3ccccc3)nc2n(CCS(=O)(=O)CC)c1=O` were, in that order, 1%, 55%, 6% and 6%.
The matching figures for `CCCn1c(=O)c2[nH]c(-c3ccccc3)nc2n(CCOCC)c1=O`: 6%, 24%, 39% and 47%.
The matching figures for `CCn1c(=O)c2[nH]c(Cc3cccs3)nc2n(Cc2ccccc2)c1=O`: 6%, 52%, 22% and 39%.
As to `CCn1c(=O)c2[nH]c(-c3ccccc3)nc2n(CCS(=O)(=O)CC)c1=O`, the Activity turned out to be 0% on Adenosine receptor A2a [1], 18% in test [2], 35% in [3] and 35% in test [4].
Consider `CCn1c(=O)c2[nH]c(Cc3ccco3)nc2n(Cc2cccs2)c1=O`, for which the Activity is 19% on Adenosine receptor A2a [1], 30% in [2] and 42% in [4]. The pKi on Adenosine receptor A1 was 6.39.
Regarding `CCn1c(=O)c2c(nc(Cc3ccco3)n2C)n(Cc2ccccc2)c1=O`, the negative logarithm of the Ki (pKi) was 6.55 at Adenosine receptor A2b and 5.76 on Adenosine receptor A2a [5]. The Ratio Ki in the test filed under Homo sapiens was 6.2. Further, the values for the Activity in [3] and in test [4] were 29% and 14%, respectively.
Regarding `CCSCCn1c(=O)n(CC)c(=O)c2[nH]c(-c3ccc(-c4ccccc4)cc3)nc21`, the Activity was determined as 4% on Adenosine receptor A2a [1], 22% in test [2], 7% in test [3] and 17% in [4].
In the case of `CCCn1c(=O)c2c(nc(-c3ccccc3)n2C)n(CCSCC)c1=O`, the Activity at Adenosine receptor A2a [1] turned out to be 2%; in [2], 26%; in [3], 17%; in [4] it was 1%.
Regarding `O=c1c2[nH]c(Cc3cccs3)nc2n(CC2CCCCC2)c(=O)n1CC1CCCCC1`, the Activity on Adenosine receptor A2a [1] worked out at 50%; in test [2], 1%; in [3], 4%; in test [4], 16%.
Take `CCCn1c(=O)c2[nH]c(-c3ccccc3)nc2n(CCS(=O)(=O)CC)c1=O`: the negative logarithm of the Ki (pKi) at Adenosine receptor A3 and at Adenosine receptor A1 was 7.03 each time. The Activity at Adenosine receptor A2a [1] was determined as 3%; in [2], 39%.
